Screens as filed in PubChem BioAssay.
Only some compounds are listed: those with a hit (about 3.1% of all), similar ones and a draw of the others.
GPR7 antag = GPR7 receptor antagonists, primary screen, cell-based, fluorescence, single concentration; GPR7-expressing cells, fluorescence antagonist assay; inhibition, % at 4.4 µM; hit rate 1.1% among 290,000; in the data active = inhibition above about 16%, passing the limit was not always enough;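 note: cells stimulated with the agonist NPW; 0% = agonist with vehicle and 100% = vehicle without agonist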
CHO parental Ca = ATP-evoked calcium signal inhibitors, parental CHO, primary screen, counter-screen for OX1R antagonist project, cell-based, fluorescence, Fluo-8 calcium dye | parental CHO-K1, ATP-induced calcium, Fluo-8 fluorescence | inhibition, % at 5.6 µM | hit rate 0.63% among 330,000;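 active = inhibition above that plate's mean sample inhibition plus 3 SD, cut at about 26% in these data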;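 note: 0% = ATP-challenged DMSO wells and 100% = DMSO wells without ATP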
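Test system: untransfected parental CHO cell line; also added: ATP stimulus; dosing: 5.6 µM, single dose; signal: calcium-sensitive Fluo-8 fluorescence; measure: percent inhibition of ATP-evoked calcium rise, normalized to controls; benchmarks: low control ATP plus DMSO, high control DMSO only; replication: one well per compound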
GalR3 antagonist = GalR3 antagonists in HEK293 cells, primary screen, cell-based, fluorescence readout | HEK293 GalR3-CNG cAMP membrane potential fluorescence; galR3 body fused to GalR1 C-terminus | inhibition, % at 3 µM | hit rate 0.44% among 360,000 | AID 651719, 2012;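 active = inhibition above the screen-wide average plus 3 SD, cut at about 13% in these data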;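 note: forskolin and galanin both at EC90 stimulate the cells; cAMP rise reported by CNG channel membrane potential dye signal; 0% = forskolin plus galanin with DMSO and 100% = forskolin alone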
OX1R antag-1 = OX1R (HCRTR1) antagonists, primary screen, fluorescence, CHO/OX1R cells, Fluo-8 calcium, orexin A; Fluo-8 calcium fluorescence; hit rate 0.43% among 330,000; inhibition, % at 5 µM;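 active = inhibition above its plate's threshold, mean inhibition of all tested compounds on the plate plus 3 SD, cut at about 37% in these data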;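 note: 0% = orexin A challenge wells and 100% = SB-334867-A antagonist wells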
Target sequence (O43613 whole entry, looked up): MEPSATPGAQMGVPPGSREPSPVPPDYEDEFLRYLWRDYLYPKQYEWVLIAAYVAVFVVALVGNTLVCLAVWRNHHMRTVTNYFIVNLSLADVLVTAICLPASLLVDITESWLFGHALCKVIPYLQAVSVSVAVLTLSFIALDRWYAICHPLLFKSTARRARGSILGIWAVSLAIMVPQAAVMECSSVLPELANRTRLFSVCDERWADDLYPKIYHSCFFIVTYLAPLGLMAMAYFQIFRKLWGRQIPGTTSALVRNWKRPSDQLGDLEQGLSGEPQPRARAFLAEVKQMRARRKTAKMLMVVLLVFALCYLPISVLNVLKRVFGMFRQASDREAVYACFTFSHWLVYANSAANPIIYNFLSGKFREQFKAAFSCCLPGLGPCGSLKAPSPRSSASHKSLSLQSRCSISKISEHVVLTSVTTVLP
OX1R antag-2 = antagonists of human orexin 1 receptor (OX1R); OX1R-expressing cells, FRET antagonist read-out; inhibition, % at 6.6 µM; hit rate 1.8% among 330,000; AID 485270, 2010; in the data active = inhibition mostly above about 38%, no sharp cut-off; inactive = mostly below about 40%;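 note: 0% = agonist challenge alone and 100% = reference antagonist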
An asterisk follows results filed as active; / = no result shown.

SMILES	GPR7 antag	CHO parental Ca	GalR3 antagonist	OX1R antag-1	OX1R antag-2
CC(C)NC(=O)c1ccc(COc2ccc(C(C)(C)C)cc2)o1	11.6	65.8*	-12.0	39.6	4.3
CN(C)P(=O)(Nc1cccc2ccccc12)Nc1cccc2ccccc12	/	-8.2	-10.2	31.9	59.1*
COc1cc2ccccc2cc1C(=O)OCc1nc2ccsc2c(=O)[nH]1	/	-21.7	-4.7	-7.3	34.9*
CC(=O)Nc1ccc(NC(=O)COc2c(C)cc(Br)cc2C)cc1	-3.9	-13.6	-6.0	-25.6	13.8
Cc1cc(C)c(CN2CCN(C(=O)Cn3cnc(C(=O)Nc4ccc(C)c(C)c4)n3)CC2)c(C)c1	/	55.4*	-9.4	59.3*	-0.9
CCC(C)c1ccc(NC(=O)c2cccs2)cc1 (stereo not given)	-1.3	-12.4	-6.4	17.2	39.8*
Cc1c(NC(=O)COC(=O)Cc2ccc(F)cc2)c(=O)n(-c2ccccc2)n1C	/	-11.3	-3.5	8.3	8.1
CCCNC(=O)Cn1cnc2sc(C(=O)N3CCN(Cc4ccc5c(c4)OCO5)CC3)c(C)c2c1=O	-7.9	5.5	-3.9	-4.2	7.7
CC(C)C[C@H]1CN(CCCC[C@@H]2CNC(=O)C(=O)N2CC2CCCCC2)C(=O)C(=O)N1CCc1ccc(O)cc1	/	/	1.9	/	/
O=C(O)COc1ccccc1/C=N/Nc1ccc(S(=O)(=O)N2CCOCC2)cc1[N+](=O)[O-]	-10.9	-13.9	-0.7	-8.6	62.9*
O=c1oc2ccccc2c(O)c1/C=N/c1ncccn1	/	-6.0	-1.1	-6.4	46.6
Cc1cc(-c2ccco2)c(C#N)c2nc3ccccc3n12	-1.5	-6.5	1.3	-14.9	100.2*
CN1CCc2c(sc(NC(=O)c3cc(Cl)sc3Cl)c2C(N)=O)C1	9.3	-10.7	/	-21.2	5.0
Cc1ccc2c(c1)/C(=N/OS(=O)(=O)c1ccccc1)CCS2	-7.9	-9.5	-2.3	-5.8	13.1
Cc1nnc(N/N=C/c2cc([N+](=O)[O-])c(N3CCC(C)CC3)cc2N2CCC(C)CC2)n1N	7.2	-33.6	-4.5	-32.5	145.8*
COc1ccccc1CCNC(=O)CSc1nc(=O)[nH]c2c1CCC2	/	-4.8	-3.5	-7.1	6.9
CC(C)n1nc(C(=O)Nc2cccc(S(=O)(=O)N3CCCCC3)c2)c2ccccc2c1=O	/	-20.6	-6.4	-22.9	-2.6
CC(C)N1C(=O)S/C(=C/c2ccc(Sc3nc4ccccc4[nH]3)o2)C1=O	-10.6	70.8*	-3.5	55.7*	53.5
COc1ccc(-c2n[nH]c(C)c2-c2ccc(Cl)cc2)c(O)c1	-3.1	98.3*	-6.6	39.2	21.0
CC(=O)O[C@H]1C=C[C@@H](C#Cc2ccc(C(C)(C)C)cc2)O[C@@H]1COC(=O)Nc1ccccc1	/	/	-3.4	/	/
CC(C)CC(=O)Nc1ccc2c(c1)nc(CCN1CCOCC1)n2C	-15.0	-4.8	-13.0	1.1	1.1
Cn1c(=O)c(=O)n(C)c2cc(N3CCCCC3)c(NS(=O)(=O)c3ccc([N+](=O)[O-])cc3)cc21	-0.6	-4.7	1.1	-8.0	57.7
COc1ccc(CCNC(=O)c2cc3c(=O)n4ccccc4nc3n(CCCN3CCOCC3)c2=N)cc1	14.7	-15.0	-1.8	-20.4	51.1*
CCN(CC)C(=O)CSc1nc(Cc2ccccc2)nc2ccccc12	-11.4	/	-6.3	/	/
O=C(Nc1ccc(Cl)c(Cl)c1)c1ccc(Cl)c(Cl)c1	13.9	58.9*	-2.6	39.8*	91.7*
SMILES	GPR7 antag	CHO parental Ca	GalR3 antagonist	OX1R antag-1	OX1R antag-2
Cc1cc(/C=C2\C(=N)N3N=C(C(C)C)SC3=NC2=O)c(C)n1Cc1ccccc1	-12.9	65.0*	-0.9	102.5*	6.3
COc1cc(Nc2ccc(C(=O)O)cc2[N+](=O)[O-])cc(OC)c1	-9.5	-3.2	0.0	-6.6	53.7*
c1cncc(CNc2ncnc3sccc23)c1	5.5	-2.6	-0.1	-17.1	9.1
Cc1cccc(N(C)C(=O)CCS(=O)(=O)c2cccc3nonc23)c1	-10.6	-16.4	-1.5	-16.0	51.9*
CCCCNC(=S)N(Cc1ccco1)Cc1cc2cc3c(cc2[nH]c1=O)OCCO3	-2.9	-14.3	-2.2	-31.0	17.1
CN1CCN(S(=O)(=O)c2ccc([N+](=O)[O-])cc2)CC1	-20.7	0.0	-0.1	-3.3	30.9*
Cc1noc(C)c1COc1cccc(C(=O)Oc2ccc3c(c2)OCO3)c1	18.1*	-11.9	-6.0	-2.9	13.8
O=C(Nc1cccc2cccnc12)c1ccc2c(c1)OCCO2	-6.1	-9.7	-4.1	11.2	66.7*
CC1CCN(c2cc(N3CCOCC3)c(F)cc2[N+](=O)[O-])CC1	-3.5	-13.2	1.9	-24.7	28.0
O=C(Cn1cnc([N+](=O)[O-])n1)NCc1ccccc1	7.1	-2.0	2.2	2.5	72.0*
Cc1cc(OCC(=O)Nc2ccncc2)ccc1Cl	11.8	30.2*	-6.1	3.2	35.1
CCc1cnc(Nc2nc(C(N)Cc3ccc(F)cc3)cs2)nc1 (stereo not given)	/	/	-5.2	/	/
COc1cccc(/C=N/NC(=O)c2c(-c3ccccc3)noc2C)c1OC	1.8	-20.6	0.0	-21.6	23.1
N=c1c(C(=O)NCc2ccco2)cc2c(=O)n3ccccc3nc2n1CC1CCCO1 (stereo not given)	-3.0	-12.9	-2.7	-23.3	49.5*
C=CCn1c(SCC(=O)Nc2c(C)n(C)n(-c3ccccc3)c2=O)nnc1-c1ccncc1	/	/	-7.1	/	/
CCN(CC)C(=O)CSc1nc(-c2cccs2)cc(-c2cccs2)c1C#N	-7.8	58.0*	-4.7	2.7	23.9
COc1ccc(CCn2c(=N)c(C(=O)NCCN3CCOCC3)cc3c(=O)n4ccccc4nc32)cc1OC	-2.4	-2.8	3.4	-6.9	50.4*
COCCNC(=S)N(CCc1c(C)[nH]c2ccc(Cl)cc12)Cc1cccs1	16.3	-20.2	-7.7	25.8	41.9
COc1cccc(Cn2c(N)c(C#N)c3nc4ccccc4nc32)c1OC	0.0	-11.2	-2.4	2.2	46.3*
CC(C)(C)n1ncc2c(=O)n(Cc3cccc(Cn4cnc5c(cnn5C(C)(C)C)c4=O)c3F)cnc21	/	61.9*	-0.5	63.9*	29.1
Cc1cc(C)n(C(=O)/C(C#N)=N/Nc2cc(Cl)cc(Cl)c2)n1	5.2	74.9*	/	58.8*	59.5*
O=C1c2ccccc2S(=O)(=O)c2cc(C(=O)N3CCN(C(=O)c4ccccc4)CC3)ccc21	/	-4.9	-3.3	-11.8	39.0
COc1ccc(OC)c(-n2c(-c3cc(-c4ccc(F)cc4)n[nH]3)n[nH]c2=S)c1	-11.3	-27.3	14.6*	-11.4	11.6
CCOC(=O)N(C)[C@H]1C[C@H]2c3[nH]c4ccccc4c3CCN2C[C@H]1[C@H](C)O	/	/	-6.2	/	/
CC1(C)CC1C(=O)Nc1ccc([N+](=O)[O-])cc1Br (stereo not given)	-13.1	-9.4	-9.6	-12.4	23.8
Cc1csc(=O)n1CCC(=O)OCC(=O)Nc1cc(Cl)ccc1[N+](=O)[O-]	/	-7.5	-4.2	-18.3	52.8*
